Experimental data of several laboratories.
Protocols differ between the studies behind these lines.
Target: LIM domain kinase 2 (LIMK2, Homo sapiens, UniProt P53671)

| SMILES | test | conditions | remaining binding |
| --- | --- | --- | --- |
| C[C@@H]1CCN(c2nccc(-c3cnn4ncccc34)n2)C1 | binding | 1 µM | 87% |
| FC(F)(F)Oc1cccc(-c2cnc3ccc(-c4ccncc4)nn23)c1 | cell-free assay, competition with immobilised ligand | 5 µM | 69% |
| CC1CCCN1c1nccc(-c2cnn3ncccc23)n1 (stereo not shown) | binding | 1 µM | 96% |
| O=C1NC(c2ccccn2)Sc2ccccc21 (stereo not shown) | cell-free assay, competition with immobilised ligand | 1 µM | 92% |
| O=C(c1ccc(Nc2nccc(-c3cc4ccccc4s3)n2)cc1)N1CCC(N2CCCC2)CC1 | binding, competition with immobilised ligand | 1 µM | 47% |
| CCN1CCN(Cc2ccc(C(=O)Nc3ccc(C)c(Oc4ccc5c(c4)CC(=O)N5)c3)cc2C(F)(F)F)CC1 | binding, competition with immobilised ligand | 1 µM | 100% |
| COc1cnc(Nc2cccc(S(N)(=O)=O)c2)nc1N1CCN(c2ccccc2)CC1 | binding, competition with immobilised ligand | 1 µM | 96% |
| CCC(=O)N[C@H]1CC[C@@H](C(=O)N(C)c2ccc(-c3nc4ccccc4o3)cc2)C1 | cell-free assay, competition with immobilised ligand | 1 µM | 100% |
| CNC(=O)[C@@H]1CC[C@@H](n2c(-c3ccc4cnccc4c3)nc3ccc(C(=O)NCc4cccc(C(N)=O)c4)cc32)C1 | binding, competition with immobilised ligand | 1 µM | 100% |
| CN(C)c1nccc(-c2cnn3ncccc23)n1 | binding | 1 µM | 97% |
| O=C(NCC1CCOCC1)c1n[nH]cc1NC(=O)c1c(F)cccc1F | binding, competition with immobilised ligand | 1 µM | 97% |
| O=C(NCCCN1CCOCC1)c1ccc(Nc2ncc(Cl)c(-c3ccc(Cl)s3)n2)cc1 | binding, competition with immobilised ligand | 1 µM | 83% |
| C=CC(=O)N1CCC(C(=O)NCC(=O)N2CCN(c3nc(-c4cnc(N)nc4C(F)F)nc(N4CCOCC4)n3)CC2)CC1 | binding, competition with immobilised ligand | 1 µM | 97% |
| CC(=O)N1CCC(c2ccc(C(=O)NC3=NCCN3)cc2C(F)(F)F)CC1 | cell-free assay, competition with immobilised ligand | 1 µM | 98% |
| Cc1cnn2ncc(-c3ccnc(N(C)C)n3)c2c1 | binding | 1 µM | 94% |
| CNCc1ccccc1-c1csc([C@@H](C)Nc2nc(C)nc3cc(OC)c(OC)cc23)c1 | cell-free assay, competition with immobilised ligand | 1 µM | 96% |
| N[C@@H]1CCN(c2nccc(-c3cnn4ncccc34)n2)C1 | binding | 1 µM | 100% |
| CN(C)C(=O)Cn1cc(-c2nc(C3(c4ccc(-c5cnc(N)nc5)cc4)CC3)no2)cn1 | cell-free assay, competition with immobilised ligand | 1 µM | 85% |
| CN(c1nccc(-c2cnn3ncccc23)n1)C1CC1 | binding | 1 µM | 100% |
| CNC(=O)c1ccc(Nc2ncc(C(F)(F)F)c(NCc3nccnc3N(C)S(C)(=O)=O)n2)cc1 | cell-free assay, competition with immobilised ligand | 0.1 µM | 87% |
| O=C(c1ccc(Nc2ncc(Cl)c(-c3cc4ccccc4s3)n2)cc1)N1CCC(N2CCCC2)CC1 | binding, competition with immobilised ligand | 1 µM | 30% |
| F[C@@H]1CCN(c2nccc(-c3cnn4ncccc34)n2)C1 | binding | 1 µM | 85% |
